Measured values published in ChEMBL document CHEMBL4118021, “Studies of TAK1-centered polypharmacology with novel covalent TAK1 inhibitors” (Bioorg Med Chem, 2017).
Calls of active or inactive are those of the source. The rule behind the calls is not given here.

Key:
[1] = molecular target: Serine/threonine-protein kinase RIO3 (Homo sapiens) (UniProt O14730); test: Inhibition of full length human RIOK3 (1 to 519 residues) expressed in bacterial expression system assessed as enzyme activity at 1 uM by KINOMEScan assay relative to control; parameters: scale not given: the % may be the effect or the level left
Procedure, shortened: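 In vitro ATP-site competition binding assay (KinomeScan) across a panel of 456 kinases. Compound was tested at 1 and 10 μM. The read-out is the binding inhibition score relative to control.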

[2] = molecular target: T1, Dual specificity mitogen-activated protein kinase kinase 6 (Homo sapiens) (UniProt P52564); test: Inhibition of MAP2K6 in human SKCO1 cells at 1 uM after 4 hrs using biotin labeled DVKPSNVLINALGQVK probe by mass-spectrometric analysis relative to control; format: cell-based
T1 sequence (whole entry): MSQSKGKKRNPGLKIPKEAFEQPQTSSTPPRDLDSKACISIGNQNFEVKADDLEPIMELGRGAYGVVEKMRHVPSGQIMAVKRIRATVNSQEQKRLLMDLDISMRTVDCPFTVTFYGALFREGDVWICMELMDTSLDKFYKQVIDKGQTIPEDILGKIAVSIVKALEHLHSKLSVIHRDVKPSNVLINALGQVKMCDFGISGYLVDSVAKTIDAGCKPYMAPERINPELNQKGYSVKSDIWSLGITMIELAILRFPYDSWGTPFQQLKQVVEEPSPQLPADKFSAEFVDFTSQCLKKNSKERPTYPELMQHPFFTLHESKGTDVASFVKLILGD

[3] = molecular target: Calmodulin-2 (Homo sapiens) (UniProt P0DP24); test: Binding affinity to CALM2 in human NCI-H23 cells at 1 uM by mass spectrometry based pull down assay; format: cell-based
[4] = molecular target: Small ribosomal subunit protein uS7m (Homo sapiens) (UniProt Q9Y2R9); test: Binding affinity to MRPS7 in human NCI-H358 cells at 1 uM by mass spectrometry based pull down assay; format: cell-based
[5] = molecular target: Medium-chain specific acyl-CoA dehydrogenase, mitochondrial (Homo sapiens) (UniProt P11310); test: Binding affinity to ACADM in human NCI-H358 cells at 1 uM by mass spectrometry based pull down assay; format: cell-based
Procedure, shortened: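 NCI-H23 or NCI-H358 cells were grown and lysed. Lysates were incubated overnight at 4 °C with 1 μM biotinylated covalent probe or DMSO, then pulled down on streptavidin beads. Proteins were run on polyacrylamide gels and stained with Coomassie. Bands were excised, digested and identified by mass spectrometry.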

[6] = molecular target: Glutamine--fructose-6-phosphate aminotransferase [isomerizing] 1 (Homo sapiens) (UniProt Q06210); test: Binding affinity to GFPT1 in human NCI-H23 cells at 1 uM by mass spectrometry based pull down assay; format: cell-based
[7] = molecular target: Lysine--tRNA ligase (Homo sapiens) (UniProt Q15046); test: Binding affinity to KARS in human NCI-H358 cells at 1 uM by mass spectrometry based pull down assay; format: cell-based
[8] = molecular target: Serine/threonine-protein kinase Chk2 (Homo sapiens) (UniProt O96017); test: Binding affinity to CHEK2 in human NCI-H23 cells at 1 uM by mass spectrometry based pull down assay; format: cell-based
[9] = molecular target: Adenylyltransferase and sulfurtransferase MOCS3 (Homo sapiens) (UniProt O95396); test: Binding affinity to MOCS3 in human NCI-H23 cells at 1 uM by mass spectrometry based pull down assay; format: cell-based
[10] = molecular target: Pyrroline-5-carboxylate reductase 2 (Homo sapiens) (UniProt Q96C36); test: Binding affinity to PYCR2 in human NCI-H23 cells at 1 uM by mass spectrometry based pull down assay; format: cell-based
[11] = molecular target: Tropomyosin alpha-3 chain (Homo sapiens) (UniProt P06753); test: Binding affinity to TPM3 in human NCI-H358 cells at 1 uM by mass spectrometry based pull down assay; format: cell-based
[12] = molecular target: Jupiter microtubule associated homolog 2 (Homo sapiens) (UniProt Q9H910); test: Binding affinity to HN1L in human NCI-H358 cells at 1 uM by mass spectrometry based pull down assay; format: cell-based
NCI-H23 = test: Binding affinity to PSMA1 in human NCI-H23 cells at 1 uM by mass spectrometry based pull down assay; format: cell-based
[13] = molecular target: 80S Ribosome (Homo sapiens) (UniProt P08865+P42677+P62753+P15880+P23396+P61247+P62701+P22090+P46782+P62081+P62241+P46781+P46783+P62280+P25398+P62277+P62263+P62841+P62244+P62249+P08708+P62269+P39019+P60866+P63220+P62266+P62847+P62851+P62854+P62979+P62857+P62273+P62861+P39023+P36578+P46777+Q02878+P18124+P62424+P62917+P32969+P27635+P62906+P62913+P30050+P26373+P40429+P50914+P61313+P18621+Q07020+Q02543+P84098+P46778+P35268+P62829+P62750+P83731+P61254+P61353+P46776+P46779+P47914+P62888+P62899+P62910+P49207+P42766+P18077+Q9Y3U8+P83881+P61927+P61513+P63173+P62891+P62945+P05388+P05386); test: Binding affinity to RPL10 in human NCI-H23 cells at 1 uM by mass spectrometry based pull down assay; format: cell-based
[14] = molecular target: Thioredoxin-related transmembrane protein 1 (Homo sapiens) (UniProt Q9H3N1); test: Binding affinity to TMX1 in human NCI-H358 cells at 1 uM by mass spectrometry based pull down assay; format: cell-based
[15] = molecular target: T2, Non-receptor tyrosine-protein kinase TNK1 (Homo sapiens) (UniProt Q13470); test: Binding affinity to TNK1 in human NCI-H358 cells at 1 uM by mass spectrometry based pull down assay; format: cell-based
T2 sequence (whole entry): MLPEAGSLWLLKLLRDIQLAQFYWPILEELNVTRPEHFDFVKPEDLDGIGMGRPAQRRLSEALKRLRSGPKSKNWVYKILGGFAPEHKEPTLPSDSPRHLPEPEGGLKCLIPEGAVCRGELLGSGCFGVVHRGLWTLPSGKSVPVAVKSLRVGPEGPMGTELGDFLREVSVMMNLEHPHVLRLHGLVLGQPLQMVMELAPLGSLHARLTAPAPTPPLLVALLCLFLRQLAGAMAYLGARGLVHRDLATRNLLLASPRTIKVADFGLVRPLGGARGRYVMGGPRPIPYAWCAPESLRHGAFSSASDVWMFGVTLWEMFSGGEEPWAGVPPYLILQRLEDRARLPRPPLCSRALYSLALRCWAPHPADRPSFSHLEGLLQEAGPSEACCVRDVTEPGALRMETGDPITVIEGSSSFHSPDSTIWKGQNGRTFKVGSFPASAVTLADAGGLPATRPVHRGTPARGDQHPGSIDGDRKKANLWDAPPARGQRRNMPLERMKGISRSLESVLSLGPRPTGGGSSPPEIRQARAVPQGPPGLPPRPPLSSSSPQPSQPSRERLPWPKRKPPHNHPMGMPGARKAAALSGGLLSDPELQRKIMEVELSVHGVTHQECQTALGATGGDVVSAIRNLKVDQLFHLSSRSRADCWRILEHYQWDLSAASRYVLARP

Adenylyltransferase and sulfurtransferase MOCS3 (Homo sapiens), sequence (O95396 whole entry): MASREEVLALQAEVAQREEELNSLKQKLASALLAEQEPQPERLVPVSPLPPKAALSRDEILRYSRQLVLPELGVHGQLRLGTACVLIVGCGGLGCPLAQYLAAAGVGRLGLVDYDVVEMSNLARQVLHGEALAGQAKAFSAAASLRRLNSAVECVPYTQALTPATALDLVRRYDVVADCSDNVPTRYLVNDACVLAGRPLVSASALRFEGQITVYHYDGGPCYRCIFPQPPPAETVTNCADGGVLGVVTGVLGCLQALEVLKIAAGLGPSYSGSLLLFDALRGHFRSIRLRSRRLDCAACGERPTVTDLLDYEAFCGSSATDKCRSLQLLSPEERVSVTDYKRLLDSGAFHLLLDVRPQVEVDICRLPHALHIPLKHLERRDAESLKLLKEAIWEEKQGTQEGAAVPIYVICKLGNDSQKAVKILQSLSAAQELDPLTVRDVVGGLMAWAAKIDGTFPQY
Glutamine--fructose-6-phosphate aminotransferase [isomerizing] 1 (Homo sapiens), sequence (Q06210 whole entry): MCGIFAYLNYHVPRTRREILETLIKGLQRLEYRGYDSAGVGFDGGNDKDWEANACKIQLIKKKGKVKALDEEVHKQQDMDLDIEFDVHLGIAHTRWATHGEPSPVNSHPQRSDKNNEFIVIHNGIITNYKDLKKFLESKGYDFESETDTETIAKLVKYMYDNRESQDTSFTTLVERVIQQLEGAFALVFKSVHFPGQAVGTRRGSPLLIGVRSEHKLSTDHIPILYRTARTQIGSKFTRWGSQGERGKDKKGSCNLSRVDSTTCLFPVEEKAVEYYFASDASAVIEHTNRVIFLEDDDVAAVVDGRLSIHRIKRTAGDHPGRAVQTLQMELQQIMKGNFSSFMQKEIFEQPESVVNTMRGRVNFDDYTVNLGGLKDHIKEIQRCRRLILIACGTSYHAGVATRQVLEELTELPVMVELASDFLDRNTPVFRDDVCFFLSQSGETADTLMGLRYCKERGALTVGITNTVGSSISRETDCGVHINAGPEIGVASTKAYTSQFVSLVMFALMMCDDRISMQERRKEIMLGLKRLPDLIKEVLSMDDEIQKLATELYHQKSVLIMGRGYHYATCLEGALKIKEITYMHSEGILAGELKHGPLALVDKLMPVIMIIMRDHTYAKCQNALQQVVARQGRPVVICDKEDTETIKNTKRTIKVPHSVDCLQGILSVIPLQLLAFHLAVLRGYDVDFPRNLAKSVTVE
Medium-chain specific acyl-CoA dehydrogenase, mitochondrial (Homo sapiens), sequence (P11310 whole entry): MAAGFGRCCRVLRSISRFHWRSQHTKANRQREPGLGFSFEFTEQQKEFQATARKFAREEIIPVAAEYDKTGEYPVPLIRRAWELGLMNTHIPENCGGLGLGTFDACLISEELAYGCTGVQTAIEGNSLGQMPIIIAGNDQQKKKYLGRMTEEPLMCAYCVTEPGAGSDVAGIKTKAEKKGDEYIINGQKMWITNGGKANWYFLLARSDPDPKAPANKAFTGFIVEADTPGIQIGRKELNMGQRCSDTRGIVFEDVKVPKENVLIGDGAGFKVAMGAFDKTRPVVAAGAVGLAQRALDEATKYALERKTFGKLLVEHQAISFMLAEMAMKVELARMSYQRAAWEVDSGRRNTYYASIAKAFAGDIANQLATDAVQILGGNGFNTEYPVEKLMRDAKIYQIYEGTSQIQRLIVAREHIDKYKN
Lysine--tRNA ligase (Homo sapiens), sequence (Q15046 2-597 limits assumed): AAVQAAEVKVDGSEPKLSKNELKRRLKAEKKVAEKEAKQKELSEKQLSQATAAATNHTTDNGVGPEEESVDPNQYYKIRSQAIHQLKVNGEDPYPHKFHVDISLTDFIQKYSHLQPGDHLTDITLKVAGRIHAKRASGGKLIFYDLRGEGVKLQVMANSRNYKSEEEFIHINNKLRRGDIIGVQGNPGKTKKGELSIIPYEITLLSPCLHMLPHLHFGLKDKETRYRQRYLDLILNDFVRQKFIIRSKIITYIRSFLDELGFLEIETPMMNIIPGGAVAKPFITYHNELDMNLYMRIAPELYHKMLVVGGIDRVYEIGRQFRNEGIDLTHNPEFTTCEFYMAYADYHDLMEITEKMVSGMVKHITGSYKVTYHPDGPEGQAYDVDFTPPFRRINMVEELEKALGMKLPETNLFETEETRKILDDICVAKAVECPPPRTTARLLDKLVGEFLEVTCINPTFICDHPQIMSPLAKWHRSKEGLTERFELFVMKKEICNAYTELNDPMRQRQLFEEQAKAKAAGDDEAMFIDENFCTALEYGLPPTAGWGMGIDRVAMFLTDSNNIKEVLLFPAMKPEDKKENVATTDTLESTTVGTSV
Serine/threonine-protein kinase Chk2 (Homo sapiens), sequence (O96017 whole entry): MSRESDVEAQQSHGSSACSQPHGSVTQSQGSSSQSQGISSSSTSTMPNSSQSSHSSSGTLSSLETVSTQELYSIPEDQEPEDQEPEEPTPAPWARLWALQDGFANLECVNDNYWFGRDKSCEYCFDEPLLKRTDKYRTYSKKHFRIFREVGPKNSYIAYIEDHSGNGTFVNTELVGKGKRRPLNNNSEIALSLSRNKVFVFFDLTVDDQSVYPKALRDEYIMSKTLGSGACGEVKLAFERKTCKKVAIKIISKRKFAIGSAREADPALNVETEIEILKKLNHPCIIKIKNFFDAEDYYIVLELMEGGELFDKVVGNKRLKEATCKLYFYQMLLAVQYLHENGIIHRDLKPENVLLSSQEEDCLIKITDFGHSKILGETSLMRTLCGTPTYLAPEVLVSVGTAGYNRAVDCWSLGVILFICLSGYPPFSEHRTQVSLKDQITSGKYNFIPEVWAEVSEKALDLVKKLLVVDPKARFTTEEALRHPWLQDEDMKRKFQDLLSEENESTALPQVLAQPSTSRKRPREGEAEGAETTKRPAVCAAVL
Serine/threonine-protein kinase RIO3 (Homo sapiens), sequence (O14730 whole entry, the tested form may be a part): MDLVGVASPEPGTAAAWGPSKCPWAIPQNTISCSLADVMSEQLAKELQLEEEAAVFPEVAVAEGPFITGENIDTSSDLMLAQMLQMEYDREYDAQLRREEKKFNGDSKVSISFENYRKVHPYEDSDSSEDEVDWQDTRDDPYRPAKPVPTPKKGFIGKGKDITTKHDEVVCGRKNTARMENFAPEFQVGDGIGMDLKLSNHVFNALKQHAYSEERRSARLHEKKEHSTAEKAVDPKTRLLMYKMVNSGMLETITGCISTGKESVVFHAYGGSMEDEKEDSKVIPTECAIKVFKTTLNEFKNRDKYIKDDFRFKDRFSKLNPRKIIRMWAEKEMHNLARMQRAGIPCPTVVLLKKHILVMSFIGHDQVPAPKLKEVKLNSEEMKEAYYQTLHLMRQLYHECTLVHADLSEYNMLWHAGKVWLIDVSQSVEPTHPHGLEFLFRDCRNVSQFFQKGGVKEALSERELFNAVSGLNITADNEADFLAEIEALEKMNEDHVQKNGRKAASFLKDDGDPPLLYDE
Jupiter microtubule associated homolog 2 (Homo sapiens), sequence (Q9H910 whole entry): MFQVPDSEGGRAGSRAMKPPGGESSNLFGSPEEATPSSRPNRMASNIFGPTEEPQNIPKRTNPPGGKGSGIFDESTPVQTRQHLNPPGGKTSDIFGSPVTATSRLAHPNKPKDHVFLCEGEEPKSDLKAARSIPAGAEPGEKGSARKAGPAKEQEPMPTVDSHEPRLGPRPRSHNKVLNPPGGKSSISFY
Tropomyosin alpha-3 chain (Homo sapiens), sequence (P06753 whole entry): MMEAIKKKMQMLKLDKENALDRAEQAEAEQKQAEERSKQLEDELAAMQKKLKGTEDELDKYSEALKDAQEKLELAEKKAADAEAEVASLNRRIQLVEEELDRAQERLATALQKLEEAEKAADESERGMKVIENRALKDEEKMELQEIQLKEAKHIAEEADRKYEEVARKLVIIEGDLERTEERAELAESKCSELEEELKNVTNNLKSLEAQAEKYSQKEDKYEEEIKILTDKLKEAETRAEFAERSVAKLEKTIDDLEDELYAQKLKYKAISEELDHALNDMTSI
Thioredoxin-related transmembrane protein 1 (Homo sapiens), sequence (Q9H3N1 whole entry): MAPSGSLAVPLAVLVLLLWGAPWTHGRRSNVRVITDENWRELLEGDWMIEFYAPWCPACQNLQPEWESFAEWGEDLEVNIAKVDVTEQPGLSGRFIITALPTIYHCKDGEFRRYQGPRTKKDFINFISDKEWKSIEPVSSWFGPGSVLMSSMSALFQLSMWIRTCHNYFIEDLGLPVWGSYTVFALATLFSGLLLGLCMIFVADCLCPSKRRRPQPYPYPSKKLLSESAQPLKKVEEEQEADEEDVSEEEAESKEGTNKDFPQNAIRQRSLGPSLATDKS
Pyrroline-5-carboxylate reductase 2 (Homo sapiens), sequence (Q96C36 whole entry): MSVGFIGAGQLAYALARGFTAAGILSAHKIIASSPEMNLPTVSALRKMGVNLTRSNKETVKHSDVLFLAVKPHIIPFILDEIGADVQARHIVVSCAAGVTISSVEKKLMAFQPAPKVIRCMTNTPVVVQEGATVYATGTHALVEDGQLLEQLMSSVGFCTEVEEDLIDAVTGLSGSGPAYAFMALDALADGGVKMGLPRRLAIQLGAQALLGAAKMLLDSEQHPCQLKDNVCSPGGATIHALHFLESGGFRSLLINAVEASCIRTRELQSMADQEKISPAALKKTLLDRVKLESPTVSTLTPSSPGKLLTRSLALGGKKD

SMILES: COc1cc(O)c2c(c1)/C=C/C[C@H](O)[C@H](O)C(=O)/C=C\C[C@H](C)OC2=O
- Activity [1]: 74%
- inhibition [2]: 54.2%

SMILES: C=CC(=O)Nc1ccccc1Nc1nc(Nc2ccc(N3CCN(CCOCCOCCOCCNC(=O)CCCC[C@@H]4SC[C@@H]5NC(=O)N[C@@H]54)CC3)cc2)ncc1Cl
- Activity [3]: Active
- Activity [4]: Active
- Activity [5]: Active
- Activity [6]: Active
- Activity [7]: Active
- Activity [8]: Active
- Activity [9]: Active
- Activity [10]: Active
- Activity [11]: Active
- Activity [12]: Active
- Activity (NCI-H23): Active
- Activity [13]: Active
- Activity [14]: Active
- Activity [15]: Active
